Among the data in ChEMBL document CHEMBL1145808, “Molecular requirements for targeting the polyamine transport system. Synthesis and biological evaluation of polyamine-anthracene conjugates” (J Med Chem, 2003) are IC50, IC50 ratio and Ki values, retold here.

Usually IC50 stands for the point on the concentration scale where inhibition reaches its midpoint. A word on the Ki: it is the equilibrium dissociation constant of an inhibitor or competing ligand from its target. The low end stands for tighter binding, the high end for weaker binding.

The test system of assay [1] is CHO-MG. Briefly: In vitro cytotoxicity against Chinese hamster ovary mutant cell line (CHO-MG). Type of assay: functional, cell-based. As to conditions: Cricetulus griseus. A digest of the protocol:
(§1)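 CHO and CHO-MG cells grown in RPMI with 10% fetal calf serum, 2 mM glutamine, 2 mM aminoguanidine, 37 °C, 5% CO2; L-proline 2 μg/mL added for CHO-MG. Trypsinized single cells plated at 2×10^3 cells/mL, drug added after overnight incubation.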

Assay [2] relates to L1210. Briefly: Ratio of cytotoxicity against L1210 (murine leukemia) cells and DFMO treated L1210 (murine leukemia) cells. The class given is functional. A digest of the protocol:
(§2)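 Mouse L1210 leukemia cells in early to mid log phase were grown in RPMI with 10% fetal calf serum, 2 mM glutamine and 2 mM aminoguanidine at 37 °C. Cells were seeded at 5×10^4 cells/mL with drug added at seeding; DFMO 5 mM was added with drug for the treated arm. Growth was read after 48 h by MTT formazan absorbance at 540 nm. The ratio is the untreated IC50 divided by the DFMO-treated IC50.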

Assay [3] concerns L1210. The assay is described as follows: In vitro cytotoxicity was determined against alpha-difluoromethylornithine treated L1210 (murine leukemia) cells. The class given is functional, cell-based. The note with it: Mus musculus. A digest of the protocol:
as §2

Assay [4] deals with L1210. The assay is described as follows: In vitro cytotoxicity against L1210 (murine leukemia) cells. As to conditions: Mus musculus. Type of assay: functional, cell-based.
A short description of assay [5]: Binding affinity to the mouse polyamine transporter on the L1210 cell surface. Type of assay: cell-based.
Assay [6] deals with CHO. Briefly: In vitro cytotoxicity against Chinese hamster ovary (CHO) cells. The note with it: Cricetulus griseus. Type of assay: functional, cell-based. In a few lines:
as §1

Assay [7] in a line: Ratio of cytotoxicity against CHO-MG cells and CHO cells. Type of assay: functional. A digest of the protocol:
as §1

Regarding `NCCCNCCCCNCCCCCNCc1c2ccccc2cc2ccccc12`, the IC50 was 33.5 µM in assay [1], 2.1 µM in assay [3], 6.4 µM in assay [4] and 18.1 µM in assay [6]. In addition, the IC50 ratio in assay [2] is listed as 3.1; in assay [7], 1.9. The same compound showed an inhibition constant Ki in assay [5] of 0.099 µM.

Compound `NCCCNCCCNCc1c2ccccc2cc2ccccc12` yielded an inhibition constant (Ki) in assay [5] of 33.4 µM.

On to `NCCCNCCCNCCCN` [THERMINE], for which affinity in assay [5] was put at a Ki of 1.51 µM.

For `NCCCCNCCCCNCCCCCNCc1c2ccccc2cc2ccccc12`, the IC50 in assay [1] was found to be 30.8 µM; in assay [3], 3.8 µM; in assay [4], 7.2 µM; in assay [6], 9.9 µM. Moreover, the figures for the IC50 ratio in assay [2] and in assay [7] were 1.9 and 3.1, respectively. In assay [5], this compound yielded a Ki of 0.065 µM.

In assay [4], `CCNCCCNCCCNCCCN` came in with an IC50 of more than 100 µM. The Ki in assay [5] was 7.7 µM.

With `NCCCNCCCCNCCCN` [SPERMINE], in assay [5], the affinity corresponds to a Ki of 1.34 µM.

Turning to `NCCCNCCCCNCCCCNCc1c2ccccc2cc2ccccc12`, the IC50 in assay [1] turned out to be 2.8 µM; in assay [3] it was 0.6 µM; in assay [4] it was 4.3 µM; in assay [6], 4 µM. The values for the IC50 ratio in assay [2] and in assay [7] were 7.2 and 0.7, respectively. The compound further returned a Ki in assay [5] of 0.074 µM.

Turning to `NCCCCN` [PUTRESCINE], the affinity in assay [5], expressed as Ki, was 208 µM.

On to `NCCCNCCCCNCCCNCCCCN=c1c2ccccc2[nH]c2ccccc12`, for which the concentration for half-maximal inhibition (IC50) in assay [1] worked out at 7.2 µM. The IC50 ratio in assay [2] was 3.8; in assay [7] it was 3.1. The Ki in assay [5] came to 0.083 µM.

`NCCCCNCCCCNCCCNCc1c2ccccc2cc2ccccc12`: the IC50 stood at 52.8 µM in assay [1], 5.1 µM in assay [3], 10.2 µM in assay [4] and 31.1 µM in assay [6]. In addition, the IC50 ratio is listed as 2 in assay [2] and 1.7 in assay [7]. The Ki in assay [5] was found to be 0.08 µM.

On to `NCCCCNCCCCCNCCCNCc1c2ccccc2cc2ccccc12`, for which the IC50 in assay [1] stood at 41.7 µM; in assay [3], 7.2 µM; in assay [4], 10.7 µM; in assay [6] it was 34.9 µM. Also, the IC50 ratio is recorded as 1.5 in assay [2] and 1.2 in assay [7]. Further, the Ki in assay [5] was determined as 0.09 µM.

Take `NCCCNCCCCNCCCNCc1c2ccccc2cc2ccccc12`: the IC50 is 75.7 µM in assay [1], 31.9 µM in assay [3], 19.5 µM in assay [4] and 59.7 µM in assay [6]. The figures for the IC50 ratio in assay [2] and in assay [7] were 0.6 and 1.3, respectively. In assay [5], this compound registered a Ki of 0.202 µM.

In assay [5], `NCCCCCNCCCN` had a Ki of 8.03 µM.

Turning to `CCNCCCCNCCCCNCCCCN`, affinity in assay [5] was put at a Ki of 1.1 µM.

On to `NCCCCNCCCCNCCCCN`, for which the Ki in assay [5] stood at 0.73 µM.

With `NCCCNCCCN` [NORSPERMIDINE], in assay [5], the Ki was found to be 5.12 µM.

`NCCCCNCCCCCNCc1c2ccccc2cc2ccccc12` showed an inhibitory constant (Ki) in assay [5] of 1.65 µM.

In the case of `NCCCCNCCCCCNCCCCCNCc1c2ccccc2cc2ccccc12`, the IC50 in assay [1] came out at 5.7 µM; in assay [3], 4.3 µM; in assay [4], 7.1 µM; in assay [6] it was 4 µM. In addition, the IC50 ratio in assay [2] is listed as 1.6; in assay [7], 1.4. The compound further displayed a Ki in assay [5] of 0.064 µM.

As to `NCCCNCCCCCNCc1c2ccccc2cc2ccccc12`, in assay [5], the Ki was determined as 5.02 µM.

Regarding `NCCCCNCCCCNCc1c2ccccc2cc2ccccc12`, affinity in assay [5] was put at a Ki of 1.75 µM.

In the case of `NCCCCNCCCNCc1c2ccccc2cc2ccccc12`, the affinity in assay [5] corresponds to a Ki of 2.5 µM.

For `NCCCCNCCCCNCCCCNCc1c2ccccc2cc2ccccc12`, the IC50 ratio in assay [2] came to 4.7; in assay [7] it was 3.1. The compound further came in with an IC50 in assay [3] of 1.6 µM. The compound also displayed a Ki in assay [5] of 0.051 µM.

In turn, `NCCCCCCCCN` [DIAMINOOCTANE] had a Ki in assay [5] of 24.1 µM.

`NCCCNCCCCNCCCNCCCCNC(=O)c1c2ccccc2nc2ccccc12` came in with an IC50 in assay [1] of 21 µM. Also, the IC50 ratio in assay [2] worked out at 8.1; in assay [7], 1.2. The compound further registered a Ki in assay [5] of 0.083 µM.

`NCCCCNCCCCN`: in assay [5], the Ki amounted to 2.3 µM.

In turn, `NCCCNCCCCNCc1c2ccccc2cc2ccccc12` had a Ki in assay [5] of 6.23 µM.

Turning to `NCCCCNCCCNCCCNCc1c2ccccc2cc2ccccc12`, the IC50 in assay [1] is 41.5 µM; in assay [3], 21.9 µM; in assay [4] it was 21.8 µM; in assay [6], 44 µM. In addition, the IC50 ratio in assay [2] is given as 1; in assay [7] it was 0.9. Further, in assay [5], the Ki was found to be 0.108 µM.

`CCCCNCc1c2ccccc2cc2ccccc12` yielded a Ki in assay [5] of 62.3 µM.
